Data published in paper PMC11339345 (International Journal of Nanomedicine, 2024).

Legend:
[1] = cited from earlier work
[2] = Pharmacokinetics of DTX in mice after oral administration; assay type: in vivo; conditions: male, Kunming, mouse, plasma (systemic circulation), 20 mg/kg, oral 20 mg/kg DTX
In short: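 Male SPF Kunming mice (22–24 g) were randomised by weight and given a single oral dose of 20 mg/kg. Free drug was prepared as a sonicated water dispersion and the nanoparticle powder was vortexed in water. Five mice were sampled per time point (0.125–12 h) under Zoletil anaesthesia. Portal and systemic heparin plasma were collected, and liver and lung were rinsed, weighed and homogenised in water. Samples were acetonitrile-precipitated and assayed by LC-MS/MS, with parameters from non-compartmental analysis.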

[3] = two hours of incubation in an alkaline solution (0.005 N NaOH, pH roughly 11.7) ref 39; cited from earlier work

Tmax [2]: 30 min
SMILES: CC(=O)O[C@@]12CO[C@@H]1C[C@H](O)[C@@]1(C)C(=O)[C@H](O)C3=C(C)[C@@H](OC(=O)[C@H](O)[C@@H](NC(=O)OC(C)(C)C)c4ccccc4)C[C@@](O)([C@@H](OC(=O)c4ccccc4)[C@H]21)C3(C)C [DTX, Docetaxel]
Oral bioavailability [1]: 7.39%
Degradation [3]: about 25%
